In brackets after ≈: the same amount, converted by molar mass. Activity calls are given as the source filed them. The calls are words filed in the database; no cut-off is given here.
Columns and labels:
[1] = tested on: H9c2; test: Cytotoxicity against rat H9C2 cells; type: cell-based
[2] = tested on: Enterococcus faecalis; test: Antibacterial activity against Streptococcus faecalis NCTC 775; type: functional; conditions: Enterococcus faecalis, NCTC 775; read-out: MIC
How it was run: (§1)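 Broth microdilution in Mueller-Hinton broth. Samples were dissolved in sterile water to 200 µg mL-1 as the working solution and doubling dilutions were made across rows. Plates were incubated at 37 °C and inspected visually, with resazurin added as growth indicator. MIC reported in µg mL-1.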

[3] = tested on: Staphylococcus aureus; test: Antibacterial activity against methicillin-resistant Staphylococcus aureus clinical isolate 3; type: functional
How it was run: (§2)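 Broth microdilution MIC against clinical S. aureus isolates (incl. MRSA), run per NCCLS guidelines in 96-well plates. Test sample dissolved in sterile water to a 200 µg mL-1 working concentration, then doubling dilutions in Mueller-Hinton broth. Incubated at 37 °C, growth read visually plus resazurin indicator. MIC reported in µg/mL.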

[4] = tested on: Staphylococcus aureus; test: Antibacterial activity against methicillin-resistant Staphylococcus aureus clinical isolate 4; type: functional; how it was run: as §2
[5] = tested on: Mycolicibacterium fortuitum; test: Antibacterial activity against Mycobacterium fortuitum NCTC 10394; type: functional; how it was run: as §1
[6] = tested on: A-375; test: Cytotoxicity against human A375 cells; type: cell-based
[7] = tested on: Staphylococcus aureus; test: Antibacterial activity against methicillin-sensitive Staphylococcus aureus NCTC 6571; type: functional; conditions: Staphylococcus aureus, NCTC 6571; read-out: MIC; how it was run: as §1
[8] = tested on: Staphylococcus aureus; test: Antibacterial activity against methicillin-resistant Staphylococcus aureus clinical isolate 2; type: functional; how it was run: as §2
[9] = tested on: Staphylococcus aureus; test: Antibacterial activity against Staphylococcus aureus LS1 in mouse at 40 mg/kg, ip; type: functional, organism-based; design: dose 40 mg/kg
How it was run: (§3)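 Mice of 18-22 g, five per group, were inoculated intravenously with 50 million cfu of S. aureus LS-1, which causes bacteraemia and then joint localization within 3-4 days. A single dose (groups at 60, 40, 20 or 10 mg/kg) was given iv or ip. Joint inflammation was scored, with caliper measurement of affected joint diameter.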

[10] = tested on: Staphylococcus aureus; test: Antibacterial activity against methicillin-resistant Staphylococcus aureus clinical isolate 1; type: functional; how it was run: as §2
[11] = tested on: Jurkat; test: Cytotoxicity against human Jurkat cells; type: cell-based
[12] = tested on: Staphylococcus aureus; test: Antibacterial activity against methicillin-resistant Staphylococcus aureus clinical isolate 5; type: functional; how it was run: as §2
[13] = tested on: Aspergillus niger; test: Antifungal activity against Aspergillus niger IMI 149007; type: functional
How it was run: (§4)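 Antifungal microdilution in Sabouraud broth. Test sample at 200 µg mL-1 working solution in sterile water was serially doubled down successive rows. Incubation was at 25 °C, followed by visual growth check and addition of resazurin indicator. Read-out is MIC in µg mL-1.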

[14] = tested on: L929; test: Cytotoxicity against mouse L929 cells; type: cell-based
[15] = tested on: Candida albicans; test: Antifungal activity against Candida albicans NCPF 3179; type: functional; conditions: Candida albicans; read-out: MIC; how it was run: as §4
[16] = Cytotoxicity against human TE671 cells; type: cell-based; conditions: te-671
[17] = tested on: Staphylococcus aureus; test: Antibacterial activity against Staphylococcus aureus LS1 in mouse at 20 mg/kg, ip; type: functional, organism-based; design: dose 20 mg/kg; how it was run: as §3
[18] = tested on: HS27; test: Cytotoxicity against human HS27 cells; type: cell-based

## COc1ccc(/C=C/c2ccc(C(=O)Nc3cc(C(=O)Nc4cc(C(=O)NCCN5CCOCC5)n(C)c4)n(C)c3)cn2)cc1
[1]
  Activity: Non-toxic
[2]
  MIC: 6 µg/mL (≈ 9.81 µM)
[3]
  MIC: 2 µg/mL (≈ 3.27 µM)
[4]
  MIC: 2 µg/mL (≈ 3.27 µM)
[5]
  MIC: 50 µg/mL (≈ 81.7 µM)
[6]
  Activity: Non-toxic
[7]
  MIC: 6 µg/mL (≈ 9.81 µM)
[8]
  MIC: 4 µg/mL (≈ 6.54 µM)
[9]
  Activity: Active
[10]
  MIC: 0.5 µg/mL (≈ 0.817 µM)
[11]
  Activity: Non-toxic
[12]
  MIC: 0.5 µg/mL (≈ 0.817 µM)
[13]
  MIC: 50 µg/mL (≈ 81.7 µM)
[14]
  Activity: Non-toxic
[15]
  MIC: 25 µg/mL (≈ 40.9 µM)
[16]
  Activity: Non-toxic

## Cn1cc(NC(=O)c2cc(NC(=O)c3ccc(/C=C/c4cnc5ccccc5c4)cc3)cn2C)cc1C(=O)NCCN1CCOCC1 [MGB-BP-3]
[2]
  MIC: 25 µg/mL (≈ 39.6 µM)
[3]
  MIC: 0.12 µg/mL (≈ 0.19 µM)
[4]
  MIC: 0.25 µg/mL (≈ 0.396 µM)
[5]
  MIC: 50 µg/mL (≈ 79.1 µM)
[7]
  MIC: 3 µg/mL (≈ 4.75 µM)
[8]
  MIC: 0.25 µg/mL (≈ 0.396 µM)
[10]
  MIC: 0.12 µg/mL (≈ 0.19 µM)
[12]
  MIC: 0.12 µg/mL (≈ 0.19 µM)
[13]
  MIC: 25 µg/mL (≈ 39.6 µM)
[17]
  Activity: Active
[18]
  Activity: Non-toxic
[14]
  Activity: Non-toxic
[15]
  MIC: 50 µg/mL (≈ 79.1 µM)

## CC(C)c1sc(NC(=O)c2cc(NC(=O)c3cc(NC=O)cn3C)cn2C)nc1C(=O)NCCN1CCOCC1
[2]
  MIC: 25 µg/mL (≈ 43.8 µM)
[3]
  MIC: 64 µg/mL (≈ 112 µM)
[4]
  MIC: 64 µg/mL (≈ 112 µM)
[5]
  MIC: > 50 µg/mL
[7]
  MIC: 13 µg/mL (≈ 22.8 µM)
[8]
  MIC: > 64 µg/mL
[10]
  MIC: 32 µg/mL (≈ 56.1 µM)
[12]
  MIC: 64 µg/mL (≈ 112 µM)
[13]
  MIC: > 50 µg/mL
[15]
  MIC: > 50 µg/mL

## CC(=N)Nc1cc(C(=O)Nc2cc(C(=O)Nc3nc(C(=O)NCCN4CCOCC4)c(C(C)C)s3)n(C)c2)n(C)c1
[2]
  MIC: > 50 µg/mL
[3]
  MIC: > 64 µg/mL
[4]
  MIC: > 64 µg/mL
[5]
  MIC: > 50 µg/mL
[7]
  MIC: > 50 µg/mL
[8]
  MIC: > 64 µg/mL
[10]
  MIC: 64 µg/mL (≈ 110 µM)
[12]
  MIC: > 64 µg/mL
[13]
  MIC: > 50 µg/mL
[15]
  MIC: > 50 µg/mL

## COc1cccc(C(=N)Nc2cc(C(=O)Nc3cc(C(=O)Nc4cc(C(=O)NCCCN5CCOCC5)n(C)c4)n(C)c3)n(C)c2)c1
[2]
  MIC: > 50 µg/mL
[3]
  MIC: > 64 µg/mL
[4]
  MIC: > 64 µg/mL
[5]
  MIC: > 50 µg/mL
[7]
  MIC: > 50 µg/mL
[8]
  MIC: > 64 µg/mL
[10]
  MIC: > 64 µg/mL
[12]
  MIC: > 64 µg/mL
[13]
  MIC: > 50 µg/mL
[15]
  MIC: > 50 µg/mL

## CC(C)CCn1cc(NC(=O)c2cc(NC(=O)c3ccc4c(c3)OCO4)cn2C)cc1C(=O)Nc1cc(C(=O)NCCCN(C)C)n(C)c1
[2]
  MIC: > 50 µg/mL
[3]
  MIC: 16 µg/mL (≈ 23.8 µM)
[4]
  MIC: 16 µg/mL (≈ 23.8 µM)
[5]
  MIC: > 50 µg/mL
[7]
  MIC: 50 µg/mL (≈ 74.3 µM)
[8]
  MIC: 16 µg/mL (≈ 23.8 µM)
[10]
  MIC: 8 µg/mL (≈ 11.9 µM)
[12]
  MIC: 16 µg/mL (≈ 23.8 µM)
[13]
  MIC: > 50 µg/mL
[15]
  MIC: > 50 µg/mL

## COc1cccc(/C=C/c2ccc(C(=O)Nc3cc(C(=O)Nc4nc(C(=O)NCCCN(C)C)c(CCC(C)C)s4)n(C)c3)cc2)c1
[2]
  MIC: > 50 µg/mL
[3]
  MIC: 8 µg/mL (≈ 12.2 µM)
[4]
  MIC: 8 µg/mL (≈ 12.2 µM)
[5]
  MIC: > 50 µg/mL
[7]
  MIC: > 50 µg/mL
[8]
  MIC: 8 µg/mL (≈ 12.2 µM)
[10]
  MIC: 8 µg/mL (≈ 12.2 µM)
[12]
  MIC: 8 µg/mL (≈ 12.2 µM)
[13]
  MIC: > 50 µg/mL
[15]
  MIC: > 50 µg/mL

## COc1ccc(/C=C/c2ccc3cc(C(=O)Nc4cc(C(=O)Nc5cc(C(=O)NCCN6CCOCC6)n(C)c5)n(C)c4)ccc3n2)cc1
[2]
  MIC: 25 µg/mL (≈ 37.8 µM)
[3]
  MIC: > 64 µg/mL
[4]
  MIC: > 64 µg/mL
[5]
  MIC: > 50 µg/mL
[7]
  MIC: > 50 µg/mL
[8]
  MIC: > 64 µg/mL
[10]
  MIC: 4 µg/mL (≈ 6.04 µM)
[12]
  MIC: > 64 µg/mL
[13]
  MIC: 50 µg/mL (≈ 75.6 µM)
[15]
  MIC: > 50 µg/mL
